# Measured values published in PubChem BioAssay AID463111 (Johns Hopkins Ion Channel Center, 2010).
# The campaign covered roughly 310,000 compounds. About 2,800 (0.9%) were called active. The sample holds actives, similar compounds and a random draw of the others, so the mix is not that of the screen.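 Rule for the calls: active = B-score of the integrated calcium signal more than 4 SD below the library mean, with starting fluorescence not abnormally high; inactive = the rest.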
# Test: enhancers of RGS4 function in calcium signaling – cell-based, HEK293 M3R inducible RGS4, calcium flux, primary screen (AID 463111);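 for B-score: negative B-score means reduced calcium response which marks RGS4 activation or potentiation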
# Conditions: HEK293 M3R/inducible RGS4, carbachol calcium flux Fluo4, at 10 µM; active compounds read low
# Summary of the method: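 System: HEK293 FlpIn-TREx cells, stable M3R, doxycycline-inducible RGS4. Timing: overnight RGS4 induction, 30 min dye load 37 °C, 20 min compound RT. Also added: carbachol, ECmax concentration. Measured by: Fluo4 fluorescence kinetic imaging of calcium. Evaluation: integrated calcium ratio converted to B score.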
row,SMILES,B-score
1,O=C1/C(=C\c2ccsc2)NC(=S)N1c1ccccc1,inactive
2,CCOC(=O)c1csc(CCNC(=O)c2oc3c(Cl)cc(C)cc3c2C)n1,inactive
3,Cc1onc(-c2c(F)cccc2Cl)c1C(=O)N(C)CC(=O)Nc1cccc(F)c1,inactive
4,CC(C)(C)NCCCOc1ccc(Cl)cc1C(C)(C)C,inactive
5,CC(C)(c1ccccc1)c1ccc(OCCN2CCCC2)cc1,inactive
6,COCCn1c(SCC(=O)Nc2nc(C)cs2)nnc1C(C)C,inactive
7,COCCNc1cc(-c2ccccc2)nc2cc(-c3cccc(F)c3)nn12,-7.61 (active)
8,Nc1cc(N)nc(SCc2ccc(Cl)cc2)n1,inactive
9,Cc1cc2c(cc1S(=O)(=O)CCC(=O)NCc1ccccc1)OCC(=O)N2,inactive
10,COc1ccc(CCNC(=O)CC2SC(=Nc3cc(C)cc(C)c3)NC2=O)cc1OC (configuration not stated),inactive
11,COc1cccc(/C=N/Nc2cc(C)nc(-c3ccccc3O)n2)c1O,-11.4 (active)
12,Cc1ccc(/C=C(\C#N)C(=O)Nc2cccc3ncccc23)o1,inactive
13,O=C(Nc1ccccc1C(=O)N1CCOCC1)C1CCC(=O)N1C1CCCC1 (configuration not stated),inactive
14,OC(CN=c1sc2ccccc2n1CC(O)COc1ccccc1)COc1ccccc1 (configuration not stated),-10.8 (active)
15,Cn1c(=O)c2c(SCC(=O)NCC3CCCO3)nc(CC(C)(C)C)nc2n(C)c1=O (configuration not stated),inactive
16,CCOC(=O)c1c(NC(=O)CSc2cn(CC)c3ccccc23)sc2c1CCC2,inactive
17,CCOC(=O)CNC(=O)N1c2ccccc2Sc2ccccc21,inactive
18,Cc1nc(N2CCN(c3ccccn3)CC2)c2c(C)c(C(=O)Nc3ccc(F)c(Cl)c3)sc2n1,inactive
19,COc1ccc(/C=C/C(=O)c2ccc(NS(=O)(=O)c3ccc(C)cc3)cc2)cc1O,inactive
20,CCCCC(=O)NNC(=S)NC(=O)C(c1ccccc1)c1ccccc1,-9.53 (active)
21,O=C(NCc1ccco1)/C(=C/c1cccc([N+](=O)[O-])c1)NC(=O)c1ccco1,inactive
22,Cc1ccc(OCCCn2c(=O)oc3ccccc32)cc1,inactive
23,Cc1ccc(SCC(=O)Nc2ccc3c(c2)OCCO3)cc1,inactive
24,CCN(CC)CCN(C(=O)c1ccc(S(=O)(=O)N2CCOCC2)cc1)c1nc2cc3c(cc2s1)OCCO3,inactive
25,Cc1ccc(C)c(NC2=NCC(=O)N2c2ccc3c(c2)OCCO3)c1,inactive
26,CC(=O)C1C(c2ccc(Cl)cc2)c2c(n[nH]c2C)CC1(C)O (configuration not stated),inactive

row,SMILES,B-score
1,CSc1nc(-c2ccco2)nn1C(=O)c1ccccc1Cl,inactive
2,Cc1cccc(C(C)C)c1NC(=O)COC(=O)C1CC(=O)N(Cc2ccccc2)C1 (configuration not stated),inactive
3,CCn1nc(C)c(CNC(=O)C2CCC(=O)N(Cc3cccc(F)c3)C2)c1C (configuration not stated),inactive
4,O=C(c1ccc(F)c(S(=O)(=O)N2CCOCC2)c1)N(CCc1ccccc1)Cc1ccccc1,inactive
5,CC(C)C(c1nnnn1C1CCCCC1)N1CCN(C(=O)c2ccco2)CC1 (configuration not stated),inactive
6,COc1ccc(CN2CCCC(C(=O)c3ccc(Cl)cc3)C2)cc1Cn1cncn1 (configuration not stated),-10.3 (active)
7,Cc1ccc(S(=O)(=O)NCc2ccc(C(=O)NC3CCC(C)CC3)cc2)cc1 (configuration not stated),inactive
8,Cc1oc2c(F)c(F)c(F)c(F)c2c1S(=O)(=O)Nc1cccc(C(F)(F)F)c1,-9.29 (active)
9,Cc1ccc(-n2[nH]c(C)c(/C=N/N3C(=O)c4cccc5cccc(c45)C3=O)c2=O)cc1,-9.28 (active)
10,COc1ccc(CC2(CO)CCN(Cc3cnn(C)c3)CC2)cc1,inactive
11,O=C(NNC(=S)NCc1ccco1)C(c1ccccc1)c1ccccc1,inactive
12,COc1ccc(N2CCN(C(=O)C3CCN(C(=O)c4ccccc4Cl)CC3)CC2)cc1,inactive
13,COc1ccc(C(=O)Nc2nc(-c3ccc(S(=O)(=O)N4CCOCC4)cc3)cs2)cc1,-7.75 (active)
14,O=C(/C=C/c1ccc([N+](=O)[O-])o1)NNC(=O)c1ccc(F)cc1,inactive
15,CC1CCN(C(=O)COC(=O)c2cc(S(=O)(=O)N3CCOCC3)ccc2Cl)CC1,inactive
16,Cn1nccc1C(=O)NC1CCCc2c1cnn2-c1ccccc1F (configuration not stated),inactive
17,C=CCn1c(SCC(=O)Nc2nc3ccccc3s2)nnc1-c1ccccc1O,inactive
18,CN1CCC(OC(=O)COc2ccc(Cl)cc2Cl)CC1,-7.11 (active)
19,Cc1cc(C)cc(C(=O)N(CCc2ccccc2)C2=CC3CCC(C2)N3C)c1 (configuration not stated),inactive
20,Cc1ccccc1-n1nc(SCC(=O)O)sc1=S,inactive
21,CCOC(=O)c1c(NC(=O)C2CC=CCC2C(=O)O)sc(C)c1CC (configuration not stated),inactive
22,Cc1cc(C=O)c(C)n1-c1ccc(NC2CCCCC2)c([N+](=O)[O-])c1,-7.21 (active)
23,Cc1cccc(C(=O)Nc2ccc(CC(=O)O)cc2)c1,inactive
24,CCn1ncc(CNC(=O)C2(C)CC2(Br)Br)c1C (configuration not stated),inactive
25,CC(=O)NCC(=O)N1CCC(n2nccc2NC(=O)CCCc2ccccc2)CC1,inactive
26,CS(=O)(=O)Nc1ccc(C2=NN(S(C)(=O)=O)C(c3cccs3)C2)cc1 (configuration not stated),inactive

row,SMILES,B-score
1,CCN1CCN(CCNC(=O)c2ccc(/C=C3/Sc4ccccc4N(Cc4cccc(C)c4)C3=O)cc2)CC1,-9.47 (active)
2,COc1ccc(Cc2nnc(SCC(=O)Nc3ccc(C)c(Cl)c3)[nH]c2=O)cc1,inactive
3,COc1ccc(CCN(C)C(=O)C2CCCN(Cc3ccc(OC)c(OC)c3)C2)cc1OC (configuration not stated),inactive
4,CS(=O)(=O)Nc1ccc(C(=O)N2CCCC2)cc1,inactive
5,O=C(NC(=O)c1cc(OCC(F)(F)F)ccc1OCC(F)(F)F)Nc1ccccc1,inactive
6,CC(=O)c1cccc(CN2CCC(CO)(Cc3ccccc3)CC2)c1,inactive
7,N/C(Cc1ccc([N+](=O)[O-])cc1)=N\OC(=O)COc1ccc2ccccc2c1,-7.23 (active)
8,O=C(CCCOc1ccc(Cl)cc1Cl)NNC(=O)C1CCC1,inactive
9,CN(C)C(=O)c1nc2ccc(Cl)cn2c1CNCc1cccc(OC(F)(F)F)c1,inactive
10,CC1(C)CC(=O)C=C(N2CCOCC2)C1,inactive
11,CN1CCN(c2ccc(S(=O)(=O)Nc3ccccc3)cc2[N+](=O)[O-])CC1,-8.35 (active)
12,Cc1ccc(C(C)(C)C)c(OCCCCN2CCCC2)c1,inactive
13,CCCOc1ccc(C(=O)CCC(=O)OC(C)C(=O)Nc2ccc(NC(C)=O)cc2)cc1 (configuration not stated),inactive
14,c1ccc2c(c1)CSc1sccc1C2=C1CCNCC1,-7.49 (active)
15,COc1ccc(C(=O)Oc2ccc(-c3nnco3)cc2)cc1S(=O)(=O)N1CCOCC1,inactive
16,O=C(NCCc1ccccn1)c1cc(C(=O)C2CCCCC2)c[nH]1,inactive
17,C=CCn1c(=N)n(CC(O)COc2ccc(OC)cc2)c2ccccc21 (configuration not stated),inactive
18,O=C(CN1CCCCCC1)N1c2ccccc2Sc2ccc(C(F)(F)F)cc21,-7.9 (active)
19,CCOC(=O)CCCNC(=O)COC(=O)c1cc(Br)c(Br)s1,inactive
20,CCc1c(C)sc(NC(=O)c2cccs2)c1C(N)=O,inactive
21,Cc1ccc(OC(=O)c2ccccc2C(=O)OCC(F)(F)C(F)F)cc1,inactive
22,CCCCCCCCCCCCN1C(=O)CSC1c1cccnc1 (configuration not stated),-10 (active)
23,CCCCCCOc1ccc(OC(=O)c2cccnc2)cc1,inactive
24,CC(C)(C)c1ccc(/C=C/C(=O)Nc2ncccn2)cc1,inactive
25,CC(=O)C1C(c2cccc(Oc3ccccc3)c2)NC(=O)NC1(O)C(F)(F)F (configuration not stated),inactive
26,Cc1cc(C(=O)NC2CCCc3c2cnn3-c2cccc(C)c2C)c(C)o1 (configuration not stated),inactive

row,SMILES,B-score
1,COc1ccc(N2CCN(S(=O)(=O)c3ccc4c(c3)N(C(C)=O)CCO4)CC2)cc1,inactive
2,CN(C)CCOCCOc1ccc(Cl)c2ccccc12,inactive
3,COc1cccc(/C=N/Nc2ncc(C(F)(F)F)cc2Cl)c1O,inactive
4,COc1ccccc1C(=O)NC(=S)Nc1ccccc1N1CCCCC1,inactive
5,O=C(CCCCCn1c(=S)[nH]c2cc3c(cc2c1=O)OCO3)N1CCN(c2ccc(F)cc2)CC1,inactive
6,C=CCOc1ccc(/C=C/C(=O)OCC(=O)NCC2CCCO2)cc1 (configuration not stated),inactive
7,COc1ccc(-c2cc(C(=O)N(C)CC(=O)Nc3ccccc3Cl)c3ccccc3n2)cc1OC,inactive
8,C[C@@H](C(=O)N1CCNCC1)n1cc(CCC(=O)O)nn1,inactive
9,COC(=O)c1ccc(C2C3=C(Nc4nnnn42)c2ccccc2OC3)cc1 (configuration not stated),inactive
10,c1ccc(-c2cc3c(NCC4COc5ccccc5O4)ncnc3s2)cc1 (configuration not stated),inactive
11,CCOC(=O)N1CCN(C(=O)c2ccc(S(=O)(=O)Nc3cccc(C(F)(F)F)c3)cc2)CC1,inactive
12,CC(C)c1ccccc1OCC(O)CN(CC(O)COc1cccc2ccccc12)C(C)C (configuration not stated),-10 (active)
13,CN(C)CCCNC(=O)c1cc(C(=O)Cc2ccc(Cl)cc2)c[nH]1,inactive
14,O=C(Nc1cccc(Cl)c1)c1cc([N+](=O)[O-])ccc1N1CCN(CCO)CC1,inactive
15,COc1cccc(N(CC(=O)NC2CCCC2)C(=O)CCCC(=O)Nc2ccccn2)c1,inactive
16,CC(C)[C@H](NC(=O)c1ccc(F)cc1)C(=O)OCC(=O)NC(=O)c1cccn1C,inactive
17,CC(C)C(c1nnnn1CCc1ccccc1)N1CCN(C(=O)c2ccco2)CC1 (configuration not stated),-10.4 (active)
18,O=C(CSCc1ccc(Br)cc1)Nc1ccc(S(=O)(=O)N2CCCCCC2)cc1,inactive
19,N/C(=N\OC(=O)COc1ccc([N+](=O)[O-])cc1)c1ccc(Br)cc1,inactive
20,COC(=O)c1sc(-c2ccc(C(C)(C)C)cc2)cc1NC(=O)/C=C/C(=O)O,-8.52 (active)
21,CNC(=O)COC(=O)c1cc(-c2ccc(OC)cc2)nc2ccccc12,inactive
22,CN(CC1CCCO1)S(=O)(=O)c1ccc(C(=O)Nc2ccc([N+](=O)[O-])cc2)cc1 (configuration not stated),inactive
23,CCc1ccccc1NC(=O)[C@@H]1CCC(=O)N1C1OC(=O)c2c1ccc(OC)c2OC (some centres not stated),-8.3 (active)
24,CCS(=O)(=O)Nc1ccc(C2=NN(S(=O)(=O)c3ccc(F)cc3)C(c3ccco3)C2)cc1 (configuration not stated),-7.77 (active)
